Assays:
[1] = Selectivity index, ratio of CC50 for human MT4 cells to EC50 for reverse transcriptase Y181C mutant in human MT4 cells infected HIV1 3B; conditions: MT4 cells
[2] = Cytotoxicity against human MT4 cells assessed as cell viability after 5 days by MTT assay; type: cell-based
[3] = tested on: Human immunodeficiency virus 2; experiment: Antiviral activity against HIV2 ROD harboring reverse transcriptase infected in human MT4 cells assessed as protection against virus induced cytotoxicity after 5 days by MTT assay; type: functional, cell-based; conditions: Human immunodeficiency virus 2, ISOLATE ROD, MT4, 120 h
[4] = Selectivity index, ratio of CC50 for human MT4 cells to EC50 for reverse transcriptase F227L/V106A double mutant in human MT4 cells infected HIV1 3B; conditions: MT4 cells
[5] = tested on: Human immunodeficiency virus 1; experiment: Antiviral activity against wild type HIV1 3B harboring reverse transcriptase infected in human MT4 cells assessed as protection against virus induced cytotoxicity after 5 days by MTT assay; type: functional, cell-based; conditions: Human immunodeficiency virus 1, 3B, MT4, 120 h
[6] = Selectivity index, ratio of CC50 for human MT4 cells to EC50 for wild type HIV1 3B harboring reverse transcriptase infected in human MT4 cells; conditions: MT4 cells
[7] = Selectivity index, ratio of CC50 for human MT4 cells to EC50 for reverse transcriptase L100I mutant in human MT4 cells infected HIV1 3B; conditions: MT4 cells
[8] = Selectivity index, ratio of CC50 for human MT4 cells to EC50 for reverse transcriptase K103N mutant in human MT4 cells infected HIV1 3B; conditions: MT4 cells
[9] = Selectivity index, ratio of CC50 for human MT4 cells to EC50 for HIV1 RES056 reverse transcriptase K103N/Y181C double mutant infected in human MT4 cells; conditions: MT4 cells
[10] = Selectivity index, ratio of CC50 for human MT4 cells to EC50 for reverse transcriptase Y188L mutant in human MT4 cells infected HIV1 3B; conditions: MT4 cells
[11] = Selectivity index, ratio of CC50 for human MT4 cells to EC50 for reverse transcriptase E138K mutant in human MT4 cells infected HIV1 3B; conditions: MT4 cells
[12] = Fold resistance, ratio of EC50 for reverse transcriptase E138K mutant in human MT4 cells infected HIV1 3B to EC50 for wild type HIV1 3B harboring reverse transcriptase infected in human MT4 cells; type: functional
How it was run: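 MT-4 cells at 6 × 10^5 cells/mL were infected with WT HIV-1 IIIB or RT-mutant strains at 100−300 CCID50, with 5-fold serial compound dilutions in triplicate wells. After 5 days, viability was read by MTT reduction at 540 and 690 nm, using the median OD of three wells. […] Fold resistance is mutant EC50 divided by WT EC50.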

Cc1cc(C#N)cc(C)c1Oc1nc(NC2CCC(NCc3ccc(O)cc3)CC2)nc2ccsc12 (stereo unspecified)
selectivity ratio [1]: < 1 | CC50 at 120 h [2]: 20100 nM | EC50 [3]: > 20100 nM | selectivity ratio [4]: < 1 | EC50 [5]: 1310 nM | selectivity ratio [6]: 15 | selectivity ratio [7]: < 1 | selectivity ratio [8]: 4 | selectivity ratio [9]: < 1 | selectivity ratio [10]: < 1 | selectivity ratio [11]: 5

Cc1cc(C#N)cc(C)c1Oc1nc(NC2CCC(NCc3ccc(Br)cc3)CC2)nc2ccsc12 (stereo unspecified)
selectivity ratio [1]: < 1 | CC50 at 120 h [2]: 3450 nM | EC50 [3]: > 3450 nM | selectivity ratio [4]: < 1 | EC50 [5]: 339 nM | selectivity ratio [6]: 10 | selectivity ratio [7]: ≤ 2 | selectivity ratio [8]: ≤ 5 | selectivity ratio [9]: < 1 | selectivity ratio [10]: < 1 | selectivity ratio [11]: 4

Cc1cc(/C=C/C#N)cc(C)c1Oc1nc(NC2CCN(Cc3ccccc3Br)CC2)nc2ccsc12
selectivity ratio [1]: 45 | CC50 at 120 h [2]: 5610 nM | EC50 [3]: > 5610 nM | selectivity ratio [4]: 63 | EC50 [5]: 40.2 nM | selectivity ratio [6]: 140 | selectivity ratio [7]: 117 | selectivity ratio [8]: 124 | selectivity ratio [9]: 16 | selectivity ratio [10]: 37 | selectivity ratio [11]: 39

Cc1cc(/C=C/C#N)cc(C)c1Oc1nc(NC2CCN(Cc3ccccc3C#N)CC2)nc2ccsc12
selectivity ratio [1]: 66 | CC50 at 120 h [2]: 2280 nM | EC50 [3]: > 2280 nM | selectivity ratio [4]: 60 | EC50 [5]: 9.66 nM | selectivity ratio [6]: 236 | selectivity ratio [7]: 151 | selectivity ratio [8]: 130 | selectivity ratio [9]: 7 | selectivity ratio [10]: 18 | selectivity ratio [11]: 53

Cc1cc(/C=C/C#N)cc(C)c1Oc1nc(NC2CCN(Cc3ccc(C#N)cc3)CC2)nc2ccsc12
selectivity ratio [1]: 86 | CC50 at 120 h [2]: 2670 nM | EC50 [3]: > 2680 nM | selectivity ratio [4]: 118 | EC50 [5]: 5.26 nM | selectivity ratio [6]: 509 | selectivity ratio [7]: 364 | selectivity ratio [8]: 494 | selectivity ratio [9]: 45 | selectivity ratio [10]: 81 | selectivity ratio [11]: 91

Cc1cc(C#N)cc(C)c1Oc1nc(NC2CCC(NCc3ccc(S(C)(=O)=O)cc3)CC2)nc2ccsc12 (stereo unspecified)
selectivity ratio [1]: < 1 | CC50 at 120 h [2]: 75200 nM | EC50 [3]: > 75200 nM | selectivity ratio [4]: < 1 | EC50 [5]: 57.3 nM | selectivity ratio [6]: 1320 | selectivity ratio [7]: ≤ 1 | Ratio EC50 [12]: 2.4 | selectivity ratio [8]: 212 | selectivity ratio [9]: < 1 | selectivity ratio [10]: ≤ 1 | selectivity ratio [11]: 556

Cc1cc(C#N)cc(C)c1Oc1nc(NC2CCC(NCc3ccc(F)cc3)CC2)nc2ccsc12 (stereo unspecified)
selectivity ratio [1]: < 1 | CC50 at 120 h [2]: 2760 nM | EC50 [3]: > 2760 nM | selectivity ratio [4]: < 1 | EC50 [5]: 553 nM | selectivity ratio [6]: 5 | selectivity ratio [7]: 3 | selectivity ratio [8]: 3 | selectivity ratio [9]: < 1 | selectivity ratio [10]: < 1 | selectivity ratio [11]: ≤ 2

Cc1cc(/C=C/C#N)cc(C)c1Oc1nc(NC2CCN(Cc3ccc(F)cc3)CC2)nc2ccsc12
selectivity ratio [1]: 95 | CC50 at 120 h [2]: 2580 nM | EC50 [3]: > 2580 nM | selectivity ratio [4]: 25 | EC50 [5]: 5.86 nM | selectivity ratio [6]: 441 | selectivity ratio [7]: 181 | selectivity ratio [8]: 405 | selectivity ratio [9]: 20 | selectivity ratio [10]: 17 | selectivity ratio [11]: 74

Cc1cc(C#N)cc(C)c1Oc1nc(NC2CCN(Cc3ccc(C(N)=O)cc3)CC2)nc2sccc12
selectivity ratio [1]: 20 | CC50 at 120 h [2]: 4930 nM | EC50 [3]: > 4930 nM | selectivity ratio [4]: < 1 | EC50 [5]: 152 nM | selectivity ratio [6]: 32 | selectivity ratio [7]: 9 | selectivity ratio [8]: 11 | selectivity ratio [9]: 3 | selectivity ratio [10]: < 1 | selectivity ratio [11]: 6

Cc1cc(/C=C/C#N)cc(C)c1Oc1nc(NC2CCN(Cc3cccc(F)c3)CC2)nc2ccsc12
selectivity ratio [1]: 138 | CC50 at 120 h [2]: 4760 nM | EC50 [3]: > 4760 nM | selectivity ratio [4]: 84 | EC50 [5]: 9.73 nM | selectivity ratio [6]: 489 | selectivity ratio [7]: 216 | selectivity ratio [8]: 226 | selectivity ratio [9]: 38 | selectivity ratio [10]: 30 | selectivity ratio [11]: 150

From ChEMBL document CHEMBL4049458, “Structure-Based Optimization of Thiophene[3,2-d]pyrimidine Derivatives as Potent HIV-1 Non-nucleoside Reverse Transcriptase Inhibitors with Improved Potency against Resistance-Associated Variants” (J Med Chem, 2017)
